Source: ChEMBL document CHEMBL4251682, “Nitric Oxide Inhibitory Sesquiterpenoids and Its Dimers from Artemisia freyniana” (J Nat Prod, 2018)

Tests used:
RAW264.7 [1] = test: Inhibition of LPS-induced nitric oxide production in mouse RAW264.7 cells after 24 hrs by Griess assay; type: functional, cell-based; conditions: RAW264.7, 24 h
HCT-116 = test: Cytotoxicity against human HCT116 cells by MTT assay; type: functional, cell-based
Procedure, shortened: (§1)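 MTT-based growth inhibition of HCT116 and DU145 cells following an established protocol, with taxol as positive control.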

DU-145 = test: Cytotoxicity against human DU145 cells by MTT assay; type: functional, cell-based; procedure, shortened: as §1
RAW264.7 [2] = test: Cytotoxicity against mouse RAW264.7 cells assessed as effect on cell viability at 50 uM by MTT assay; type: cell-based; conditions: raw264.7, 50 µM

| IC50 (RAW264.7 [1]) | Compound | IC50 (HCT-116) | IC50 (DU-145) | Activity (RAW264.7 [2]) |
| --- | --- | --- | --- | --- |
| 10.7 µM | C[C@@H]1C[C@H]2[C@@H]3CCC4=CC(=O)C=C[C@]4(C)[C@@]3(F)[C@@H](O)C[C@]2(C)[C@@]1(O)C(=O)CO [DEXAMETHASONE] |  |  |  |
|  | C=C(C(=O)O)[C@H]1C[C@@]23O[C@@]2(C)CCC[C@]3(C)C[C@@H]1OC(C)=O | > 50 µM | > 50 µM | Non-Toxic |
| 10.8 µM | C=C(C(=O)O)[C@@H]1C[C@@H]2O[C@@]23CCC[C@H](C)[C@@]3(C)C1 | > 50 µM | > 50 µM | Non-Toxic |
| 18.9 µM | C=C(C(=O)O)[C@@H]1CC=C2[C@H](O)CC[C@H](C)[C@@]2(C)C1 | > 50 µM | > 50 µM | Non-Toxic |
